Measured values published in article PMC8404148 (Endocrine-related cancer, 2021).

Assays:
5097 PDX organoids = test: Breast cancer PDX organoid growth, 5097 line; type: cell-based, human; settings: 10 nM single agent, two weeks, vs vehicle
4013 PDX organoids = test: Breast cancer PDX organoid growth, 4013 line; type: cell-based, human; settings: SI-12 10 nM, BEZ235 2 nM, two weeks
Summary of the method: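 Organoids derived from the 4013 PDX tumour, which came from a patient with triple-negative infiltrating ductal carcinoma. The tumour was passaged in mice eight times before use.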

MCF-7 cells = settings: read-out: IC50 for suppressing MCF-7 cell growth, ref Wang et al. 2014; cited from earlier work

CCN1CCN(Cc2ccc(Nc3ncc(F)c(-c4cc(F)c5nc(C)n(C(C)C)c5c4)n3)nc2)CC1 [Abemaciclib]
organoid numbers (5097 PDX organoids): reduced organoid numbers

Cn1c(=O)n(-c2ccc(C(C)(C)C#N)cc2)c2c3cc(-c4cnc5ccccc5c4)ccc3ncc21 [BEZ235]
organoid formation, single compound (4013 PDX organoids): could repress organoid formation

C[C@]12CC[C@H](O)C[C@H]1CC[C@@H]1[C@@H]2CC[C@]2(C)[C@@H](c3ccc(=O)oc3)CC[C@]12O [bufalin]
IC50 (MCF-7 cells): 3.2 nM
